Assay results as given in ChEMBL document CHEMBL1121813, “Dihydrochalcone sweeteners. A study of the atypical temporal phenomena” (1981).

What was measured:
Assay type in all cases: functional
[1] = organism: Homo sapiens; experiment: Intensity calculated on a weight basis relative to an 85500 ppm sucrose solution at a concentration of 250 ppm (mean value)
Method in brief: (§1)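 Trained human panel tasted aqueous solutions of purity-checked (≥95 weight percent) compounds cleared for mutagenicity and mouse oral toxicity. Weight-basis intensity I_w = perceived intensity × (85500 ppm sucrose / compound concentration in ppm). The mean is reported with 2S_m limits; data deviating excessively at 95% confidence were rejected by the t-value method.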

[2] = organism: Homo sapiens; experiment: Number of taste judgments per compound
[3] = organism: Homo sapiens; experiment: Experimentally determined perceived intensity of compound at a concentration of 250 ppm (mean value)
Method in brief: (§2)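 Trained human sensory panel of judges tasted aqueous solutions of the compound. Samples had to be ≥95 weight % pure (HPLC, proton titration, Karl Fischer), non-mutagenic in five Salmonella typhimurium strains with and without microsomal activation, and non-toxic in a single-oral-dose mouse test. Perceived intensity (Ip) was read from time–intensity curves at 4- or 6-s intervals and averaged. Outliers at the 95% level were rejected by t-value. Values reported as mean (2Sm).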

[4] = organism: Homo sapiens; experiment: Intensity calculated on a molar basis relative to a 0.25 M sucrose solution at a concentration of 250 ppm (mean value)
Method in brief: (§3)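 Trained human judges tasted aqueous solutions of the test compound; compounds were first required to be ≥95 weight percent pure and free of mutagenicity (five Salmonella typhimurium strains, ± microsomal activation) and of single oral dose mouse toxicity. Molar intensity I_m = perceived intensity × (0.25 M sucrose / compound molar concentration). The mean is reported with 2S_m limits; outliers were rejected at 95% confidence by t-value.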

[5] = organism: Homo sapiens; experiment: Sweet character at a concentration of 250 ppm (mean value)
Method in brief: (§4)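 Trained human sensory panel (Swartz method) tasted dilute aqueous solutions of the compounds, which had to be ≥95 weight percent pure and free of mutagenicity and toxicity. Taste character is reported as the mean value with 2S_m limits. Data deviating excessively at the 95% confidence level were rejected by the t-value method.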

[6] = organism: Homo sapiens; experiment: Sweet / Bitter character at a concentration of 250 ppm (mean value); 14/86
[7] = organism: Homo sapiens; experiment: Percentage of judgments reporting an aftertaste at a concentration of 250 ppm and character thereof
Method in brief: (§5)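 Trained judges tasted aqueous solutions of the compounds, which had to be ≥95 weight percent pure and to have passed mutagenicity and single oral dose toxicity screening. The value is the percentage of panel judgments reporting an aftertaste. Where given, its character is recorded as sweet, bitter or bitter-sweet.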

[8] = organism: Homo sapiens; experiment: Sour character at a concentration of 250 ppm (mean value); method in brief: as §4
[9] = organism: Homo sapiens; experiment: Salty character at a concentration of 250 ppm (mean value); method in brief: as §4
[10] = organism: Homo sapiens; experiment: Bitter character at a concentration of 250 ppm (mean value)
Method in brief: (§6)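 Trained human panel tasted aqueous solutions. Each judge reported whether there was an aftertaste and its character (sweet, bitter or bitter-sweet). The value is the percentage of judgments reporting a bitter aftertaste.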

[11] = organism: Homo sapiens; experiment: Other taste character at a concentration of 250 ppm (mean value); method in brief: as §4
[12] = organism: Homo sapiens; experiment: Experimentally determined perceived intensity of compound at a concentration of 240 ppm (mean value); method in brief: as §2
[13] = organism: Homo sapiens; experiment: Salty character at a concentration of 240 ppm (mean value); method in brief: as §4
[14] = organism: Homo sapiens; experiment: Sour character at a concentration of 240 ppm (mean value); method in brief: as §4
[15] = organism: Homo sapiens; experiment: Other taste character at a concentration of 240 ppm (mean value); method in brief: as §4
[16] = organism: Homo sapiens; experiment: Sweet / Bitter character at a concentration of 240 ppm (mean value); 7/93
[17] = organism: Homo sapiens; experiment: Intensity calculated on a molar basis relative to a 0.25 M sucrose solution at a concentration of 240 ppm (mean value); method in brief: as §3
[18] = organism: Homo sapiens; experiment: Sweet character at a concentration of 240 ppm (mean value); method in brief: as §4
[19] = organism: Homo sapiens; experiment: Percentage of judgments reporting an aftertaste at a concentration of 240 ppm and character thereof; method in brief: as §5
[20] = organism: Homo sapiens; experiment: Intensity calculated on a weight basis relative to an 85500 ppm sucrose solution at a concentration of 240 ppm (mean value); method in brief: as §1
[21] = organism: Homo sapiens; experiment: Bitter character at a concentration of 240 ppm (mean value); method in brief: as §6
[22] = organism: Homo sapiens; experiment: Sweet / Bitter character at a concentration of 240 ppm (mean value); 0/100
[23] = organism: Homo sapiens; experiment: Sour character at a concentration of 246 ppm (mean value)
[24] = organism: Homo sapiens; experiment: Salty character at a concentration of 246 ppm (mean value)
[25] = organism: Homo sapiens; experiment: Intensity calculated on a molar basis relative to a 0.25 M sucrose solution at a concentration of 246 ppm (mean value); method in brief: as §3
[26] = organism: Homo sapiens; experiment: Experimentally determined perceived intensity of compound at a concentration of 246 ppm (mean value); method in brief: as §2
[27] = organism: Homo sapiens; experiment: Bitter character at a concentration of 246 ppm (mean value); method in brief: as §6
[28] = organism: Homo sapiens; experiment: Intensity calculated on a weight basis relative to an 85500 ppm sucrose solution at a concentration of 246 ppm (mean value); method in brief: as §1
[29] = organism: Homo sapiens; experiment: Sweet / Bitter character at a concentration of 246 ppm (mean value); 44/56
[30] = organism: Homo sapiens; experiment: Sweet character at a concentration of 246 ppm (mean value)
[31] = organism: Homo sapiens; experiment: Percentage of judgments reporting an aftertaste at a concentration of 246 ppm and character thereof; method in brief: as §5
[32] = organism: Homo sapiens; experiment: Other taste character at a concentration of 246 ppm (mean value); method in brief: as §4

| Compound | Judgments [2] | IP [12] | Taste character [13] | Taste character [14] | Taste character [15] | IM [17] | Taste character [18] | Judgments [19] | IW [20] | Taste character [21] | also measured |
| --- | --- | --- | --- | --- | --- | --- | --- | --- | --- | --- | --- |
| O=C([O-])COc1cc(O)c(C(=O)CCc2ccc(Cl)c(O)c2)c(O)c1.[Na+] | 12 | – | – | – | – | – | – | – | – | – | IW [1]: 27; IP [3]: 0.28; IM [4]: 31; Taste character [5]: 11; Taste character [6]: 14; Judgments [7]: 0; Taste character [8]: 0; Taste character [9]: 0; Taste character [10]: 70; Taste character [11]: 19 |
| COc1ccc(CCCc2c(O)cc(O)cc2O)cc1O | 12 | 0.25 | 0 | 0 | 5 | 76 | 7 | 0 | 89 | 88 | Taste character [16]: 7 |
| COc1ccc(CCCc2c(O)cc(OCC(=O)[O-])cc2O)cc1O.[Na+] | 12 | 0.01 | 0 | 0 | 0 | 4 | 0 | 0 | 4 | 100 | Taste character [22]: 0 |
| O=C([O-])COc1cc(O)c(C(=O)CCc2cccc(O)c2)c(O)c1.[Na+] | 12 | – | – | – | – | – | – | – | – | – | Taste character [23]: 0; Taste character [24]: 0; IM [25]: 79; IP [26]: 0.22; Taste character [27]: 49; IW [28]: 76; Taste character [29]: 44; Taste character [30]: 38; Judgments [31]: 62; Taste character [32]: 13 |
